Results: PMC3312100 (Frontiers in Systems Neuroscience, 2012)
“Also recorded” adds a separate entry of the source.

What was measured:
[1] = Fluorescence characterization; format: physicochemical; conditions: for Fluorescence emission intensity (in words): Figure 2, Appendix
Summary of the method: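 Test compound was dissolved at 10 mM in buffer (12.5 mM MgCl2, 100 mM NaCl, 75 mM Tris/HCl, pH 7.4). Absorption and emission spectra were recorded on a fluorometer at room temperature. Emission spectra used 405 nm excitation.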

[2] = biological target: human histamine H3 receptor (Homo sapiens, UniProt Q9Y5N1); assay: [3H]Nα-methylhistamine competition binding assay, membranes of HEK-293 cells; conditions: for Selectivity for hH3R over hH1R and hH4R (in words): comparison of Ki values of Table 1
Summary of the method: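 Membranes came from HEK-293 cells stably expressing recombinant hH3R, with protein measured by Bradford. They were incubated with 2 nM [3H]Nα-methylhistamine and test compound from 0.01 nM to 100 μM at seven concentrations. Non-specific binding was defined with 10 μM pitolisant. Values are means of at least three independent experiments, each in triplicate.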

human histamine H3 receptor, sequence (Q9Y5N1 whole entry): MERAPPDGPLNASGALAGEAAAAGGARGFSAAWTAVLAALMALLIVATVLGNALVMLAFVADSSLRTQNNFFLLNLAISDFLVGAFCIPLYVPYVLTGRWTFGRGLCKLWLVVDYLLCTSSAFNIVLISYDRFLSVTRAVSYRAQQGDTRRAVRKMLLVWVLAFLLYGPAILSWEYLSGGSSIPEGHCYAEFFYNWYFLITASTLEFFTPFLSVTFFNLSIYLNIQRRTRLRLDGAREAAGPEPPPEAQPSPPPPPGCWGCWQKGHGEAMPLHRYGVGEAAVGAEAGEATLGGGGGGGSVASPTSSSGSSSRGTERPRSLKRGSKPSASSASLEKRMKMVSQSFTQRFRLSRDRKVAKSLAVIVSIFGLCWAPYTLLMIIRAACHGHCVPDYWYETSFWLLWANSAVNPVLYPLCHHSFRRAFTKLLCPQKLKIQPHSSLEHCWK

| Area of the fluorescence spectrum of emission [1] | Affinity at the human histamine H3 receptor (in words) [2] | SMILES | Selectivity for hH3R over hH1R and hH4R (in words) [2] | Fluorescence emission intensity (in words) [1] |
| --- | --- | --- | --- | --- |
| yellow area | – | CN(C)c1ccc(/C=C2\CCc3ccc(OCCCN4CCCCC4)cc3C2=O)cc1 [Compound 4, (E)-2-(4-(Dimethylamino)benzylidene)-7-(3-(piperidin-1-yl)propoxy)-1-tetralone] | – | – |
| – | – | CN(C)c1ccc(/C=C/C=C2\CCc3cc(OCCCN4CCCCC4)ccc3C2=O)cc1 [Compound 5, (E)-2-((E)-3-(4-(Dimethylamino)phenyl)allylidene)-6-(3-(piperidin-1-yl)propoxy)-1-tetralone] | less selective chalcone; also recorded: not as selective as compound 9 | emits more intensive |
| yellow area | – | CN(C)c1ccc(/C=C2\CCc3ccc(OCc4ccc(OCCCN5CCCCC5)cc4)cc3C2=O)cc1 [Compound 10, (E)-2-(4-(Dimethylamino)benzylidene)-7-(4-(3-(piperidin-1-yl)propoxy)benzyloxy)-1-tetralone] | – | – |
| – | – | O=C1CCCc2ccc(OCc3ccc(OCCCN4CCCCC4)cc3)cc21 [Compound 8, 7-(4-(3-(Piperidin-1-yl)propoxy)benzyloxy)-1-tetralone] | one of the highest selectivity | – |
| yellow area | – | CN(C)c1ccc(/C=C2\CCc3cc(OCCCN4CCCCC4)ccc3C2=O)cc1 [Compound 3, (E)-2-(4-(Dimethylamino)benzylidene)-6-(3-(piperidin-1-yl)propoxy)-1-tetralone] | – | – |
| yellow area | highest affinity | CN(C)c1ccc(/C=C2\CCc3cc(OCc4ccc(OCCCN5CCCCC5)cc4)ccc3C2=O)cc1 [Compound 9, (E)-2-(4-(Dimethylamino)benzylidene)-6-(4-(3-(piperidin-1-yl)propoxy)benzyloxy)-1-tetralone] | most selective compound in the fluorescent chalcone series; also recorded: most human histamine H3 receptor selective | most intense compound; also recorded: highest intensity of all synthesized compounds |
